Measured values taken from ChEMBL document CHEMBL3868583, “6-Aryl substituted 4-(4-cyanomethyl) phenylamino quinazolines as a new class of isoform-selective PI3K-alpha inhibitors” (Eur J Med Chem, 2016).
Converted amounts (≈) assume the structure as drawn.

Key:
[1] = target: CYP2C9 (Homo sapiens, UniProt P11712); experiment: Inhibition of human CYP2C9 at 10 uM after 10 mins by fluorescence assay; type: ADME
[2] = Thermodynamic equilibrium solubility of compound in water up to 300 ug after 4 hrs by UV absorbance method; type: physicochemical; conditions: read-out: Therm_solubility
How it was run: (§1)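 Methanol stock evaporated in wells to give 1–300 µg solid; 200 µl medium (water, PBS, SGF or SIF) added, shaken 300 rpm 4 h at 25 ± 1 °C, equilibrated overnight, centrifuged; supernatant UV absorbance at λmax; saturation point from concentration–absorbance curve; triplicate.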

[3] = Cytotoxicity against human A375 cells assessed as cell growth inhibition after 48 hrs by MTT assay; type: functional; conditions: A-375, 48 h
How it was run: (§2)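 MTT assay: 3 × 10^3 cells/well seeded, compounds added after 24 h at final […], 48 h exposure. MTT (2.5 mg/mL in PBS) added, formazan dissolved in DMSO, absorbance 570 nm. Viability as % of untreated; three independent experiments, mean ± SD.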

[4] = Cytotoxicity against HGF cells assessed as cell growth inhibition after 48 hrs by MTT assay; type: toxicity, cell-based; conditions: human
[5] = species on record: Homo sapiens; experiment: Selectivity ratio of IC50 for PI3Kdelta (unknown origin) to IC50 for PI3Kalpha (unknown origin)
[6] = Thermodynamic equilibrium solubility of compound in simulated intestinal fluid up to 300 ug after 4 hrs by UV absorbance method; type: ADME; conditions: read-out: Therm_solubility; how it was run: as §1
[7] = Cytotoxicity against human PANC1 cells assessed as cell growth inhibition after 48 hrs by MTT assay; type: functional; conditions: PANC-1, 48 h; how it was run: as §2
[8] = Cytotoxicity against human MCF7 cells assessed as cell growth inhibition after 48 hrs by MTT assay; type: functional; conditions: MCF7, 48 h; how it was run: as §2
[9] = target: CYP3A4 (Homo sapiens, UniProt P08684); experiment: Inhibition of human CYP3A4 at 10 uM after 10 mins by fluorescence assay; type: ADME
[10] = tested on: MCF7; experiment: Induction of cell cycle arrest in human MCF7 cells assessed as accumulation at S phase at 10 uM after 24 hrs by propidium iodide-staining based FACS analysis (reference value: 30 %); type: functional
How it was run: (§3)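 MCF-7 or PC-3 cells treated at indicated concentrations for 24 h, pelleted, PBS-washed, fixed in ice-cold 70% ethanol overnight at 4 °C. RNase 0.2 mg/mL 1 h at 37 °C, propidium iodide 10 µg/mL 30 min dark. 10,000 events (FL2-A vs FL2-W) by flow cytometry; fractions in apoptosis/sub-G1, G1, S, G2-M.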

[11] = Cytotoxicity against HEK293 cells assessed as cell growth inhibition after 48 hrs by MTT assay; type: toxicity, cell-based; conditions: human
[12] = target: T1, CYP1A2 (Homo sapiens, UniProt P05177); experiment: Inhibition of human CYP1A2 at 10 uM after 10 mins by fluorescence assay; type: ADME
T1 sequence (P05177 whole entry): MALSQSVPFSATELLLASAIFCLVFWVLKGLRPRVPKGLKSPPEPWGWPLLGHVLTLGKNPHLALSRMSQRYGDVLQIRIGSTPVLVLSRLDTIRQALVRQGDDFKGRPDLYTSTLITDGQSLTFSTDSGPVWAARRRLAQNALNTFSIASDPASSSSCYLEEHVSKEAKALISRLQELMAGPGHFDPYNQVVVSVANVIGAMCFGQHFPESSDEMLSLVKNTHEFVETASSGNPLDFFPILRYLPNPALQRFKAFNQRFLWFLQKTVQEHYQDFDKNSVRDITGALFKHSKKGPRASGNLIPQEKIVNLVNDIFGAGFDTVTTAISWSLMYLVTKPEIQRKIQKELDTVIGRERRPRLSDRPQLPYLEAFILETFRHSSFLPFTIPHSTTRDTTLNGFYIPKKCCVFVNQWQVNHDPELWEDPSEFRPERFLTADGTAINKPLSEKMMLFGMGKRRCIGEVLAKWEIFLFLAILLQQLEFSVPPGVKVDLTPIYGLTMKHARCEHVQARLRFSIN

[13] = target: Phosphatidylinositol 4,5-bisphosphate 3-kinase catalytic subunit alpha isoform (Homo sapiens, UniProt P42336); experiment: Inhibition of PI3Kalpha (unknown origin) using diC8 PIP2 as substrate at 0.5 uM after 80 mins by ADP-glo assay
[14] = species on record: Homo sapiens; experiment: Selectivity ratio of IC50 for PI3Kgamma (unknown origin) to IC50 for PI3Kalpha (unknown origin)
[15] = Efflux ratio of permeability in human Caco2 cells after 90 mins by LC-MS/MS analysis; type: ADME, cell-based; conditions: Caco-2
How it was run: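 Caco-2 monolayers grown 21 days (TEER >500). Compound in HBSS with 10 mM HEPES dosed to the apical chamber, and in a repeat run to the basolateral chamber. Both chambers sampled at 0 and 90 min at 37 °C. Analysis by LC-MS/MS.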

[16] = species on record: Homo sapiens; experiment: Selectivity ratio of IC50 for PI3Kbeta (unknown origin) to IC50 for PI3Kalpha (unknown origin)
[17] = Thermodynamic equilibrium solubility of compound in simulated gastric fluid up to 300 ug after 4 hrs by UV absorbance method; type: ADME; conditions: read-out: Therm_solubility; how it was run: as §1
[18] = tested on: PC-3; experiment: Induction of cell cycle arrest in human PC3 cells assessed as accumulation at subG1 phase after 24 hrs by propidium iodide-staining based FACS analysis; type: functional
How it was run: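 PC-3 cells exposed 24 h at indicated concentrations, pelleted, fixed overnight in ice-cold 70% ethanol at 4 °C, RNase 0.2 mg/mL at 37 °C 1 h, propidium iodide 10 µg/mL 30 min in dark; 10,000 events acquired (FL2-A vs FL2-W); DNA histograms modelled for apoptotic (sub-G1), G1, S and G2-M fractions.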

[19] = Thermodynamic equilibrium solubility of compound in PBS up to 300 ug after 4 hrs by UV absorbance method; type: physicochemical; conditions: read-out: Therm_solubility; how it was run: as §1
[20] = target: CYP2D6 (Homo sapiens, UniProt P10635); experiment: Inhibition of human CYP2D6 at 10 uM after 10 mins by fluorescence assay; type: ADME
[21] = tested on: MCF7; experiment: Induction of cell cycle arrest in human MCF7 cells assessed as accumulation at subG1 phase after 24 hrs by propidium iodide-staining based FACS analysis; type: functional; how it was run: as §3
[22] = target: CYP2C19 (Homo sapiens, UniProt P33261); experiment: Inhibition of human CYP2C19 at 10 uM after 10 mins by fluorescence assay; type: ADME
[23] = Cytotoxicity against human HL60 cells assessed as cell growth inhibition after 48 hrs by MTT assay; type: functional; conditions: HL-60, 48 h; how it was run: as §2
[24] = Cytotoxicity against human PC3 cells assessed as cell growth inhibition after 48 hrs by MTT assay; type: functional; conditions: PC-3, 48 h; how it was run: as §2
[25] = Cytotoxicity against human FR2 cells assessed as cell growth inhibition after 48 hrs by MTT assay; type: toxicity, cell-based
[26] = tested on: PC-3; experiment: Induction of cell cycle arrest in human PC3 cells assessed as accumulation at G2 phase at 30 uM after 24 hrs by propidium iodide-staining based FACS analysis (reference value: 17 %); type: functional; how it was run: as §3
[27] = target: Phosphatidylinositol 4,5-bisphosphate 3-kinase catalytic subunit beta isoform (Homo sapiens, UniProt P42338); experiment: Inhibition of PI3Kbeta (unknown origin) using diC8 PIP2 as substrate up to 20 uM after 60 mins by ADP-glo assay
Chain of Phosphatidylinositol 4,5-bisphosphate 3-kinase catalytic subunit beta isoform (P42338 whole entry, looked up, canonical isoform): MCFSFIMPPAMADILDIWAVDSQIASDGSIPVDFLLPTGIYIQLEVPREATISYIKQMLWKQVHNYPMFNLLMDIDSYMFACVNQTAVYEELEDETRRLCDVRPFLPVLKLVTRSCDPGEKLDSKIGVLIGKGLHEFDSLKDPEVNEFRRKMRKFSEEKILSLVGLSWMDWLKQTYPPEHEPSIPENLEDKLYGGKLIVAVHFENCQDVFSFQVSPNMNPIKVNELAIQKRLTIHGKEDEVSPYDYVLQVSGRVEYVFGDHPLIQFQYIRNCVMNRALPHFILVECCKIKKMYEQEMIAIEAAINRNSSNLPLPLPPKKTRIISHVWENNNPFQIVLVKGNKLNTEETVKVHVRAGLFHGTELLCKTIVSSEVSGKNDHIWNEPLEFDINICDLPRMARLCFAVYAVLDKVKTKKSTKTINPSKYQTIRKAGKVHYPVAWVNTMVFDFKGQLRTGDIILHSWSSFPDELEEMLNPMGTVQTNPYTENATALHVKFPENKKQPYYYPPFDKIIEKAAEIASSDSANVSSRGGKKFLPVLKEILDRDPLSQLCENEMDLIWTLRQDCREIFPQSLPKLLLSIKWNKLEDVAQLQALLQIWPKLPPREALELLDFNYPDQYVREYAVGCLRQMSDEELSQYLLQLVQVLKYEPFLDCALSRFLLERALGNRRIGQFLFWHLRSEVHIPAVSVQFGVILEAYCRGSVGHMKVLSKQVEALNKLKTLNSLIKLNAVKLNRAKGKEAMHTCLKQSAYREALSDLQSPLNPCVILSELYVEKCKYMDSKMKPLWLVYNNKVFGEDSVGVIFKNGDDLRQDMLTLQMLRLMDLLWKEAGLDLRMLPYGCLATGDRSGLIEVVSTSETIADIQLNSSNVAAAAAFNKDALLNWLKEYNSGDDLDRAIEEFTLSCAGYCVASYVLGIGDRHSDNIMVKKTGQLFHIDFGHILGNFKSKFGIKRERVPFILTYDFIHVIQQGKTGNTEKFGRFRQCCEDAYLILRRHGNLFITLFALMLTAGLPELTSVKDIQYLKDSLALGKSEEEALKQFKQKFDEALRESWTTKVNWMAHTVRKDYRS

Chain of CYP2C19 (P33261 whole entry): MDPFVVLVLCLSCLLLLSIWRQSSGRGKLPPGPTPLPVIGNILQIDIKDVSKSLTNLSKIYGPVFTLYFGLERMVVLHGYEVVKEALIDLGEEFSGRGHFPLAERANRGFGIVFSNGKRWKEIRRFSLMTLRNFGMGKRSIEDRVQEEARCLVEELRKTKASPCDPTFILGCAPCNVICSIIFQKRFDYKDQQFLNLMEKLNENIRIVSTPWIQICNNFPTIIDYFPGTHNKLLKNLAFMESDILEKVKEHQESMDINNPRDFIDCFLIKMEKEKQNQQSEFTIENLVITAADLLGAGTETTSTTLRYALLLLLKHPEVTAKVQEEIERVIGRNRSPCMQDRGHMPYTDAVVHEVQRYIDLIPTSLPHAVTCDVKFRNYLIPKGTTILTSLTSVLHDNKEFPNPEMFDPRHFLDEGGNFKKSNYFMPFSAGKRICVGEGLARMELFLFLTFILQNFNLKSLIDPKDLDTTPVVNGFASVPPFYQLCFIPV
Chain of Phosphatidylinositol 4,5-bisphosphate 3-kinase catalytic subunit alpha isoform (P42336 whole entry, canonical isoform): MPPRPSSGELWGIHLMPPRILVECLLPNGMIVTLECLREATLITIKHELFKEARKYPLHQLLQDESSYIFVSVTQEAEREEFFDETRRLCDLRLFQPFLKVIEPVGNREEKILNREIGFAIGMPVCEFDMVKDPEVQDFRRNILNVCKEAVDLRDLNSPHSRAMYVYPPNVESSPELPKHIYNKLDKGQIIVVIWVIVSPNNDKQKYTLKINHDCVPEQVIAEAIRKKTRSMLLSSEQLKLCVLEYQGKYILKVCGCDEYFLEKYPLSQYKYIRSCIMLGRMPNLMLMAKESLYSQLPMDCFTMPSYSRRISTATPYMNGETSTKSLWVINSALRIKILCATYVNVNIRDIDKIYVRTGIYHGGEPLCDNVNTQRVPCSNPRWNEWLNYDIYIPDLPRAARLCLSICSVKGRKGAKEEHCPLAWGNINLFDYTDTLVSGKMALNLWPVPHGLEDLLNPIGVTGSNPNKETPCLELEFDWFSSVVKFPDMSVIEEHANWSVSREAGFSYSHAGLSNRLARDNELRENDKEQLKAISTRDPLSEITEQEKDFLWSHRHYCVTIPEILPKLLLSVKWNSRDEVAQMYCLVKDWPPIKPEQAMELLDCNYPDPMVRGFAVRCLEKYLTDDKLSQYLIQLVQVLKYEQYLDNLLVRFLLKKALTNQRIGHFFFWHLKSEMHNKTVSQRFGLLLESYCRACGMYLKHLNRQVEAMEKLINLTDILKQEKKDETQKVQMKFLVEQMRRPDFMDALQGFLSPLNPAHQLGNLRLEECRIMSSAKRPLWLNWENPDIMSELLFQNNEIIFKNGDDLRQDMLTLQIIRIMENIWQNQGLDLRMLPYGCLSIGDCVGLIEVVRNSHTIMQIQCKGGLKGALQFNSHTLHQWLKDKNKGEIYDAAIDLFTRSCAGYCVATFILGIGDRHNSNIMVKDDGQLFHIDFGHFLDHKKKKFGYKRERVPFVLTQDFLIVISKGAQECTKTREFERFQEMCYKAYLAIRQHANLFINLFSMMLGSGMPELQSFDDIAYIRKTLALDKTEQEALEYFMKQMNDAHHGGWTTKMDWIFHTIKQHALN
Chain of CYP2D6 (P10635 whole entry): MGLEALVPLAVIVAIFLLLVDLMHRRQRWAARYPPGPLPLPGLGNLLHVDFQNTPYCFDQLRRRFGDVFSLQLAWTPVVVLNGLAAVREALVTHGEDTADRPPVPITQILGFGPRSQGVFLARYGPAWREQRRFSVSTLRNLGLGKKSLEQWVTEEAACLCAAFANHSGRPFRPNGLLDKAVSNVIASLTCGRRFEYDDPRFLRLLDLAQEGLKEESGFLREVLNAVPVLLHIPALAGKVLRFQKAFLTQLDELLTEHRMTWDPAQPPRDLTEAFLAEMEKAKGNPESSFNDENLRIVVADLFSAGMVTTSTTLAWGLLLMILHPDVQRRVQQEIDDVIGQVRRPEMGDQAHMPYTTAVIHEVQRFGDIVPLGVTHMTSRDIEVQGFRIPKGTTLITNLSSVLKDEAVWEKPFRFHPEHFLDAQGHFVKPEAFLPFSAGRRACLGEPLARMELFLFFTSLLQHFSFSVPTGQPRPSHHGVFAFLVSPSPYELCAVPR
Chain of CYP2C9 (P11712 whole entry): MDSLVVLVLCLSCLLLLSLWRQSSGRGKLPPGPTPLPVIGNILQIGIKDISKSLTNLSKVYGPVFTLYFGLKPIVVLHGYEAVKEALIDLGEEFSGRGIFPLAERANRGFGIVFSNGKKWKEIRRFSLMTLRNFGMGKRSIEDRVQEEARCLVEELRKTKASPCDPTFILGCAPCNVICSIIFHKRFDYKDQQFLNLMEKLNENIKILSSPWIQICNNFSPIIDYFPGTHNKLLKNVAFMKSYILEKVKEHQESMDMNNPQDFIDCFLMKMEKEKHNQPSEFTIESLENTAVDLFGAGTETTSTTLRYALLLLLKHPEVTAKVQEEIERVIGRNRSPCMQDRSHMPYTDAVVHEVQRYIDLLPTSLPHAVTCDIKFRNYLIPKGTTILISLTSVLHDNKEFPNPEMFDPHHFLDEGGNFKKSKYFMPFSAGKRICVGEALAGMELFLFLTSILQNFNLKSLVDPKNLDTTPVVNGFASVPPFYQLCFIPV
Chain of CYP3A4 (P08684 whole entry): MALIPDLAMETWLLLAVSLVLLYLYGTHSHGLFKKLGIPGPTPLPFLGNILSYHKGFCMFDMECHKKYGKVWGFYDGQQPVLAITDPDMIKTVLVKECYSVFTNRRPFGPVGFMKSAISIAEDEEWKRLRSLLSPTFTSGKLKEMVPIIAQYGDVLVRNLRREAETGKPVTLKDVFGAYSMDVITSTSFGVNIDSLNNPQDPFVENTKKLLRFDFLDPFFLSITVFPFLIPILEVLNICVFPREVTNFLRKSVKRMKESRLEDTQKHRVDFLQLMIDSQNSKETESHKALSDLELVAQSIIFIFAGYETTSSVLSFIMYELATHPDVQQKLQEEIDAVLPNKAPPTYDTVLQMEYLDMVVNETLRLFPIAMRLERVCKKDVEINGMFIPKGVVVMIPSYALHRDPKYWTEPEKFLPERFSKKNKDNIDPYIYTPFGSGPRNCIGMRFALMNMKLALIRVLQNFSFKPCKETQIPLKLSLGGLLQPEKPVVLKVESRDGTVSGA

| SMILES | inhibition at 10 min, 10 µM [1] [%] | solubility thermodynamic at 4 h [2] [µg/mL] | GI50 [3] [µM] | GI50 at 48 h [4] [µM] | Ratio IC50 [5] | solubility thermodynamic at 4 h [6] [µg/mL] | GI50 [7] [µM] | GI50 [8] [µM] | inhibition at 10 min, 10 µM [9] [%] | GI50 at 48 h [11] [µM] | inhibition at 10 min, 10 µM [12] [%] | inhibition [13] [%] | Ratio IC50 [14] | efflux ratio at 1.5 h [15] | Ratio IC50 [16] | solubility thermodynamic at 4 h [17] [µg/mL] | Activity [18] | solubility thermodynamic at 4 h [19] [µg/mL] | inhibition at 10 min, 10 µM [20] [%] | Activity [21] | other results |
| --- | --- | --- | --- | --- | --- | --- | --- | --- | --- | --- | --- | --- | --- | --- | --- | --- | --- | --- | --- | --- | --- |
| N#CCc1ccc(Nc2ncnc3ccc(-c4ccc5[nH]ccc5c4)cc23)cc1 | 88 | 10 (≈ 26.6 µM) | 31 | > 50 | > 49.7 | 5 (≈ 13.3 µM) | 16 | 7 | 51 | > 50 | 30 | 47.5 | 3.7 | 1.3 | > 49.7 | 80 (≈ 213 µM) | Dose-dependent effect | 10 (≈ 26.6 µM) | 29 | Dose-dependent effect | Activity [10]: 40%; inhibition at 10 min, 10 µM [22]: 10%; GI50 [23]: 18 µM; GI50 [24]: 24 µM; GI50 at 48 h [25]: > 50 µM |
| N#CCc1ccc(Nc2ncnc3ccc(-c4cncc5ccccc45)cc23)cc1 | 87 | 1 (≈ 2.58 µM) | 12 | > 50 | 5.9 | 1 (≈ 2.58 µM) | 9 | 12 | 27 | > 50 | 72 | 48.8 | 56 | 1.2 | > 133 | 800 (≈ 2060 µM) | Dose-dependent effect | 1 (≈ 2.58 µM) | -35 | Dose-dependent effect | Activity [26]: 12%; inhibition [27]: 0%; inhibition at 10 min, 10 µM [22]: 34%; GI50 [23]: 10 µM; GI50 [24]: 9 µM; GI50 at 48 h [25]: > 50 µM |
